Laboratory results published in ChEMBL document CHEMBL1126868, “Inhibitors of blood platelet cAMP phosphodiesterase. 4. Structural variation of the side-chain terminus of water-soluble 1,3-dihydro-2H-imidazo[4,5-b]quinolin-2-one derivatives” (J Med Chem, 1993).
“And” between values parts separate entries of the source, which are not always exact repeats. Equal entries are not always repeated.

Legend:
[1] = Aqueous solubility; type: physicochemical; details: read-out: S
Method in brief: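 A 10-mg sample was placed in 0.5 mL water and diluted stepwise up to 10 mL, or until it dissolved. Solubility is reported in mg/mL.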

Homo sapiens [2] = species: Homo sapiens; test: Inhibition of human platelet aggregation induced by ADP after 15 min incubation with platelet rich plasma; type: functional; details: 0.25 h
Method in brief: (§1)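 Human platelet-rich plasma was preincubated with drug for 3 min (standard) or 15 min, then aggregation was induced with 5.86 μM ADP. Aggregation at a range of drug concentrations was compared with vehicle-treated controls, and IC50 was taken from dose-response curves. Values are single, duplicate or triplicate (with SD) determinations.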

[3] = % metabolized in monkey S-9 after 2 hours (1 ug/ml); type: ADME; details: simiiformes, monkey S-9 fraction; read-out: Activity
Method in brief: (§2)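 Monkey liver homogenised at 0 °C in 3 volumes isotonic KCl (0.05 M phosphate, pH 7.4), spun 9000g 30 min to give S-9. Triplicate incubations at 37 °C for 2 h with cofactor mix (glucose-6-phosphate, NADP, nicotinamide, MgCl2), final drug 1 or 10 μg/mL. Parent measured by fluorescence HPLC after MeOH protein precipitation; % metabolized = 100% minus % remaining at 2 h versus t=0.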

Phosphodiesterase 3 [4] = molecular target: T1, Phosphodiesterase 3 (Homo sapiens, UniProt Q14432+Q13370); test: Inhibition of human platelet aggregation cAMP PDE in vitro; type: functional
Method in brief: (§3)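 Human platelet cAMP PDE assay run as in an earlier protocol, except that the [3H]adenosine product was resolved on DEAE Sephadex. Values are means of duplicate (deviation under 50% of mean) or triplicate determinations.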

[5] = % metabolized in monkey S-9 after 2 hours (10 ug/ml); type: ADME; details: simiiformes, monkey S-9 fraction; read-out: Activity; method in brief: as §2
Homo sapiens [6] = species: Homo sapiens; test: Inhibition of human platelet aggregation induced by ADP after 3 min incubation with platelet rich plasma; type: functional; details: 0.05 h; method in brief: as §1
[7] = half-life (t1/2 min); type: ADME; details: for T1/2: 2 h
Method in brief: (§4)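 Same monkey liver S-9 incubation (37 °C, final drug 1 or 10 μg/mL, triplicate). Aliquots taken at 0, 15, 30, 60, 90 and 120 min, quenched with MeOH and analysed for parent by fluorescence HPLC peak height. Half-life = ln 2 divided by the slope of a least-squares linear regression of peak height against time.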

Phosphodiesterase 3 [8] = molecular target: T1, Phosphodiesterase 3; test: Inhibition of human blood platelet c-AMP phosphodiesterase; type: functional; method in brief: as §3
[9] = % metabolized in monkey S-9 after 2 hours (10 ug/mL); type: ADME; details: simiiformes, monkey S-9 fraction; read-out: Activity; method in brief: as §2
[10] = t1/2 (min); type: ADME; method in brief: as §4

Structure (SMILES) | solubility [1] | IC50 (Homo sapiens [2]) | metabolised at 2 h, 1 ug/ml [3] | IC50 (Phosphodiesterase 3 [4]) | metabolised at 2 h, 10 ug/ml [5] | IC50 (Homo sapiens [6]) | half-life [7] | IC50 (Phosphodiesterase 3 [8]) | metabolised at 2 h, 10 ug/mL [9] | half-life [10] | T1/2 [7]
Cl.Oc1nc2cc3cc(OCCCc4nnnn4C4CCN(Cc5ccccc5)CC4)ccc3[nH]c-2n1 | > 10000 µg/mL | 4 nM | 7.2% | 0.84 nM |  | 39 nM | 15.8 h |  |  |  | 
Cl.Oc1nc2cc3cc(OCCCc4nnnn4C4CCN(Cc5ccc(F)cc5)CC4)ccc3[nH]c-2n1 | > 10000 µg/mL | 8 nM | 4.9% | 1.03 nM |  | 32 nM | 24.6 h |  |  |  | 
CCC(CC)CN1CCC(n2nnnc2CCCOc2ccc3[nH]c4nc(O)nc-4cc3c2)CC1.Cl | > 10000 µg/mL | 3 nM | 31.3% | 0.81 nM |  | 12 nM | 3.37 h |  |  |  | 
CCC(CC)CN1CCN(S(=O)(=O)CCCOc2ccc3[nH]c4nc(O)nc-4cc3c2)CC1.Cl | > 10000 µg/mL | 40 nM |  | 5.14 nM | 38.8% | 160 nM | 2.87 h |  |  |  | 
Cl.O=S(=O)(CCCOc1ccc2[nH]c3nc(O)nc-3cc2c1)C1CCN(Cc2ccc(F)cc2)CC1 | > 10000 µg/mL | 8.4 nM |  |  |  | 20 nM |  | 1 nM | 53% | 2 h | 
CCC(CC)CN1CCC(S(=O)(=O)CCCOc2ccc3[nH]c4nc(O)nc-4cc3c2)CC1.Cl | < 10000 µg/mL | 9 nM | 17% | 1.13 nM | 22.4% | 39 nM | 6.08 h |  |  |  | 7.05 h
Cl.O=S(=O)(CCCOc1ccc2[nH]c3nc(O)nc-3cc2c1)N1CCN(Cc2ccc(F)cc2)CC1 | > 20000 µg/mL | 35 nM | 29.4% | 4.96 nM | 18% | 280 nM | 6.75 h |  |  |  | 4.02 h

Results, then the molecule that gave them:

solubility [1] | IC50 (Homo sapiens [2]) | metabolised at 2 h, 1 ug/ml [3] | IC50 (Phosphodiesterase 3 [4]) | metabolised at 2 h, 10 ug/ml [5] | IC50 (Homo sapiens [6]) | half-life [7] | IC50 (Phosphodiesterase 3 [8]) | metabolised at 2 h, 10 ug/mL [9] | half-life [10] | T1/2 [7] | Structure (SMILES)
> 20000 µg/mL | 18 nM | 58.5% | 1.13 nM | 23.6% | 72 nM |  |  |  |  |  | Cl.O=C(NCCCOc1ccc2[nH]c3nc(O)nc-3cc2c1)N1CCN(CC2CCCCC2)CC1
> 10000 µg/mL | 8.4 nM |  | 1.13 nM | 15.2% | 30 nM | 7.55 h |  |  |  |  | Cl.O=S(=O)(CCCOc1ccc2[nH]c3nc(O)nc-3cc2c1)C1CCN(CC2CCCCC2)CC1
> 10000 µg/mL | 6.4 nM | 25.2% | 0.63 nM | 9.6% | 25 nM |  |  |  |  |  | Cl.O=S(=O)(CCCOc1ccc2[nH]c3nc(O)nc-3cc2c1)C1CCN(Cc2ccccc2)CC1
> 10000 µg/mL | 3 nM | 22.9% | 0.81 nM |  | 16 nM | 5.13 h |  |  |  |  | Cl.Oc1nc2cc3cc(OCCCc4nnnn4C4CCN(CC5CCCCC5)CC4)ccc3[nH]c-2n1
> 20000 µg/mL | 50 nM |  | 2.78 nM | 70% | 350 nM | 1.08 h |  |  |  |  | Cl.O=C(NCCCOc1ccc2[nH]c3nc(O)nc-3cc2c1)N1CCN(Cc2ccc(F)cc2)CC1
> 20000 µg/mL | 7 nM |  | 1.25 nM | 37.3% | 42 nM | 2.68 h |  |  |  |  | CCC(CC)CN1CCN(C(=O)NCCCOc2ccc3[nH]c4nc(O)nc-4cc3c2)CC1.Cl
> 20000 µg/mL | 60 nM |  | 2.56 nM | 49.4% | 110 nM | 2.02 h |  |  |  |  | Cl.O=S(=O)(CCCOc1ccc2[nH]c3nc(O)nc-3cc2c1)N1CCN(CC2CCCCC2)CC1
> 20000 µg/mL | 50 nM |  | 1.11 nM | 46.8% | 310 nM | 2.17 h |  |  |  |  | Cl.O=C(NCCCOc1ccc2[nH]c3nc(O)nc-3cc2c1)N1CCN(Cc2ccccc2)CC1
> 20000 µg/mL | 60 nM | 67.7% | 5.42 nM | 21.2% | 130 nM |  |  |  |  |  | Cl.O=S(=O)(CCCOc1ccc2[nH]c3nc(O)nc-3cc2c1)N1CCN(Cc2ccccc2)CC1
 |  | 40.6% |  | 21.7% |  |  |  |  |  | 5.55 h and 2.4 h | O=C(CCCOc1ccc2[nH]c3nc(O)nc-3cc2c1)N1CCN(CC2CCCCC2)CC1
